Converted amounts (≈) assume the structure as drawn.
Key:
Homo sapiens [1] = test: Toxicity in healthy human assessed as occurrence of ear pain at 50 […], po; assay type: organism-based; design: route oral; settings: in vivo
Homo sapiens [2] = test: Toxicity in healthy human assessed as occurrence of abdominal pain at 25 […], po; assay type: organism-based, Abdomen; design: route oral; settings: in vivo
Method in brief: (§1)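 Double-blind, placebo-controlled single ascending oral dose; two placebo and six active subjects per cohort. Adverse events were recorded throughout the dosing period and at follow-up, with confinement to 96 h after dosing. Results are reported as number and percentage of subjects with the event (n/N × 100).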

Homo sapiens [3] = test: Toxicity in healthy human assessed as occurrence of ear pain at 250 […], po; assay type: organism-based; design: route oral; settings: in vivo
Homo sapiens [4] = test: Toxicity in healthy human assessed as occurrence of ear pain at 125 […], po; assay type: organism-based; design: route oral; settings: in vivo
Homo sapiens [5] = test: Toxicity in healthy human assessed as occurrence of oral hypoesthesia at 50 […], po; assay type: organism-based; design: route oral; settings: in vivo
Homo sapiens [6] = test: AUC (0 to infinity) in healthy human at 50 mg/kg, po administered as single dose; assay type: ADME, organism-based, Plasma; design: time infinity, route oral; settings: in vivo
[7] = Cmax in healthy human at 25 mg, po administered as single dose; settings: in vivo
Homo sapiens [8] = test: Clearance in healthy human at 1000 mg, po administered as single dose; settings: in vivo
[9] = Clearance in healthy human assessed as recovery of unchanged drug in urine at 50 […], po administered as single dose; assay type: ADME, organism-based; design: route oral; settings: read-out: Recovered in urine
Method in brief: (§2)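 Healthy volunteers, six on drug per cohort, fasted 10 h and given one oral dose with 240 ml water, then fasted 4 h more. Urine was pooled over intervals from 0-2 to 72-96 h and stored at about −70°C. Drug was measured by solid-phase extraction and LC-MS/MS (LLOQ 200 ng/ml), giving the percent of dose recovered unchanged. Values are means (SD).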

Homo sapiens [10] = test: Toxicity in healthy human assessed as occurrence of pruritus at 25 […], po; assay type: organism-based; design: route oral; settings: in vivo
Homo sapiens [11] = test: Toxicity in healthy human assessed as occurrence of ear pain at 1500 […], po; assay type: organism-based; design: route oral; settings: in vivo
Homo sapiens [12] = test: Toxicity in healthy human assessed as occurrence of nausea at 25 […], po; assay type: organism-based; design: route oral; settings: in vivo
Homo sapiens [13] = test: Toxicity in healthy human assessed as occurrence of erythema at 25 […], po; assay type: organism-based; design: route oral; settings: in vivo
Homo sapiens [14] = test: Toxicity in healthy human assessed as occurrence of oral hypoesthesia at 500 […], po; assay type: organism-based; design: route oral; settings: in vivo
[15] = Clearance in healthy human assessed as recovery of unchanged drug in urine at 1000 […], po administered as single dose; assay type: ADME, organism-based; design: route oral; settings: read-out: Recovered in urine; method in brief: as §2
Homo sapiens [16] = test: Toxicity in healthy human assessed as occurrence of headache at 125 […], po; assay type: organism-based; design: route oral; settings: in vivo
[17] = Cmax in healthy human at 1500 mg, po administered as single dose; settings: in vivo
[18] = Tmax in healthy human at 1000 mg/kg, po administered as single dose; assay type: ADME, organism-based; design: route oral; settings: in vivo
Method in brief: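 Tmax was read by visual inspection of individual plasma concentration–time profiles. Plasma was sampled at 0.5-h steps early on and then out to 96 h, and assayed by LC-MS/MS. Subjects were fasted healthy volunteers, six per cohort, given one oral dose with 240 ml water. Values are means (SD).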

Streptococcus pneumoniae [19] = test: Antimicrobial activity against penicillin-resistant Streptococcus pneumoniae; assay type: functional
Homo sapiens [20] = test: Toxicity in healthy human assessed as occurrence of abdominal pain at 250 […], po; assay type: organism-based, Abdomen; design: route oral; settings: in vivo; method in brief: as §1
Homo sapiens [21] = test: Toxicity in healthy human assessed as occurrence of nausea at 1000 […], po; assay type: organism-based; design: route oral; settings: in vivo
Homo sapiens [22] = test: Toxicity in healthy human assessed as occurrence of ear pain at 1000 […], po; assay type: organism-based; design: route oral; settings: in vivo
Homo sapiens [23] = test: Terminal volume of distribution in healthy human at 25 mg, po administered as single dose; settings: in vivo
Homo sapiens [24] = test: Toxicity in healthy human assessed as occurrence of abdominal pain at 1500 […], po; assay type: organism-based, Abdomen; design: route oral; settings: in vivo; method in brief: as §1
Staphylococcus aureus = test: Ratio of fAUC to MIC90 for methicillin-resistant Staphylococcus aureus; assay type: functional
Method in brief: (§3)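 Fasted healthy adults got a single oral 500 mg dose with 240 ml water. Plasma was sampled predose to 96 h and assayed by LC-MS/MS (5–5,000 ng/ml). Cmax was read from individual profiles, and AUC0-∞ came from linear trapezoid plus extrapolation. Free fraction was measured by ultrafiltration (30,000 MWCO) of 0.5 and 6 h plasma. Free exposure was divided by the isolate MIC90.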

Homo sapiens [25] = test: Toxicity in healthy human assessed as occurrence of erythema at 250 […], po; assay type: organism-based; design: route oral; settings: in vivo
Homo sapiens [26] = test: Toxicity in healthy human assessed as occurrence of abdominal pain at 1000 […], po; assay type: organism-based, Abdomen; design: route oral; settings: in vivo; method in brief: as §1
Homo sapiens [27] = test: AUC (0 to infinity) in healthy human at 125 […], po administered as single dose; assay type: ADME, organism-based, Plasma; design: time infinity, route oral; settings: in vivo
Homo sapiens [28] = test: Toxicity in healthy human assessed as occurrence of erythema at 1500 […], po; assay type: organism-based; design: route oral; settings: in vivo
[29] = Terminal phase elimination half-life in healthy human at 25 […], po administered single dose; assay type: ADME, organism-based; design: route oral; settings: in vivo
Method in brief: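 After one fasted oral dose (six healthy subjects per cohort), plasma was sampled from 0.5 to 96 h and assayed by LC-MS/MS (LLOQ 5 ng/ml). λz came from least-squares regression on at least the last three log-concentration points, and t1/2 = 0.693/λz. Values are means (SD).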

Homo sapiens [30] = test: Toxicity in healthy human assessed as occurrence of abdominal pain at 125 […], po; assay type: organism-based, Abdomen; design: route oral; settings: in vivo; method in brief: as §1
Homo sapiens [31] = test: Toxicity in healthy human assessed as occurrence of erythema at 125 […], po; assay type: organism-based; design: route oral; settings: in vivo
Homo sapiens [32] = test: Clearance in healthy human at 1500 mg, po administered as single dose; settings: in vivo
Homo sapiens [33] = test: AUC (0 to infinity) in healthy human at 25 […], po administered as single dose; assay type: ADME, organism-based, Plasma; design: time infinity, route oral; settings: in vivo
[34] = Tmax in healthy human at 500 mg, po administered as single dose; settings: in vivo
Homo sapiens [35] = test: Toxicity in healthy human assessed as occurrence of headache at 50 […], po; assay type: organism-based; design: route oral; settings: in vivo
Streptococcus pneumoniae [36] = test: Antimicrobial activity against penicillin-sensitive Streptococcus pneumoniae; assay type: functional
Homo sapiens [37] = test: Terminal volume of distribution in healthy human at 1000 mg, po administered as single dose; settings: in vivo
Streptococcus pneumoniae [38] = test: Ratio of fCmax to MIC90 for ciprofloxacin-resistant Streptococcus pneumoniae; assay type: functional; method in brief: as §3
Streptococcus pneumoniae [39] = test: Ratio of fAUC to MIC90 for Penicillin-sensitive Streptococcus pneumoniae; assay type: functional; method in brief: as §3
[40] = Clearance in healthy human assessed as recovery of unchanged drug in urine at 500 mg, po administered as single dose; settings: read-out: Recovered in urine
Homo sapiens [41] = test: AUC (0 to infinity) in healthy human at 1000 mg, po administered as single dose; settings: in vivo
Streptococcus pneumoniae [42] = test: Antimicrobial activity against ciprofloxacin-resistant Streptococcus pneumoniae; assay type: functional

`COc1c(N2C[C@@H](C)C[C@H](N)C2)ccc2c(=O)c(C(=O)O)cn(C3CC3)c12` [NEMONOXACIN] gave an Activity (Homo sapiens [1]) of 0%, an Activity (Homo sapiens [2]) of 0% and an Activity (Homo sapiens [3]) of 0%. It also gave an Activity (Homo sapiens [4]) of 0%, an Activity (Homo sapiens [5]) of 0% and an AUC (Homo sapiens [6]) of 2990 ng·h/mL. It also gave a Cmax [7] of 150 ng/mL, a CL (Homo sapiens [8]) of 3.67 mL/min/kg and a dose excreted [9] of 51.1%. For the same compound, the Activity (Homo sapiens [10]) was 0%, the Activity (Homo sapiens [11]) was 0% and the Activity (Homo sapiens [12]) was 0%. It also gave an Activity (Homo sapiens [13]) of 0%, an Activity (Homo sapiens [14]) of 0% and a dose excreted [15] of 36.5%. It also gave an Activity (Homo sapiens [16]) of 0%, a Cmax [17] of 12100 ng/mL and a Tmax [18] of 1.67 h. It also gave an MIC90 (Streptococcus pneumoniae [19]) of 0.03 µg/mL (≈ 0.0808 µM), an Activity (Homo sapiens [20]) of 0% and an Activity (Homo sapiens [21]) of 0%. It also gave an Activity (Homo sapiens [22]) of 0%, a Vbeta (Homo sapiens [23]) of 4.21 L/kg and an Activity (Homo sapiens [24]) of 17%. The Ratio (Staphylococcus aureus) was 453, the Activity (Homo sapiens [25]) was 0% and the Activity (Homo sapiens [26]) was 0%. The AUC (Homo sapiens [27]) was 7670 ng·h/mL, the Activity (Homo sapiens [28]) was 50% and the half-life [29] was 9.71 h. For the same compound, the Activity (Homo sapiens [30]) was 0%, the Activity (Homo sapiens [31]) was 0% and the CL (Homo sapiens [32]) was 3 mL/min/kg. The AUC (Homo sapiens [33]) was 1190 ng·h/mL, the Tmax [34] was 2 h and the Activity (Homo sapiens [35]) was 0%. It also gave an MIC90 (Streptococcus pneumoniae [36]) of 0.015 µg/mL (≈ 0.0404 µM), a Vbeta (Homo sapiens [37]) of 5.28 L/kg and a Ratio (Streptococcus pneumoniae [38]) of 24. For the same compound, the Ratio (Streptococcus pneumoniae [39]) was 1812, the dose excreted [40] was 34.1% and the AUC (Homo sapiens [41]) was 63310 ng·h/mL. It also gave an MIC90 (Streptococcus pneumoniae [42]) of 0.12 µg/mL (≈ 0.323 µM).
